For series [1], the target named is T1, Tyrosine-protein kinase Mer (Homo sapiens, UniProt Q12866).
T1 sequence (Q12866 whole entry): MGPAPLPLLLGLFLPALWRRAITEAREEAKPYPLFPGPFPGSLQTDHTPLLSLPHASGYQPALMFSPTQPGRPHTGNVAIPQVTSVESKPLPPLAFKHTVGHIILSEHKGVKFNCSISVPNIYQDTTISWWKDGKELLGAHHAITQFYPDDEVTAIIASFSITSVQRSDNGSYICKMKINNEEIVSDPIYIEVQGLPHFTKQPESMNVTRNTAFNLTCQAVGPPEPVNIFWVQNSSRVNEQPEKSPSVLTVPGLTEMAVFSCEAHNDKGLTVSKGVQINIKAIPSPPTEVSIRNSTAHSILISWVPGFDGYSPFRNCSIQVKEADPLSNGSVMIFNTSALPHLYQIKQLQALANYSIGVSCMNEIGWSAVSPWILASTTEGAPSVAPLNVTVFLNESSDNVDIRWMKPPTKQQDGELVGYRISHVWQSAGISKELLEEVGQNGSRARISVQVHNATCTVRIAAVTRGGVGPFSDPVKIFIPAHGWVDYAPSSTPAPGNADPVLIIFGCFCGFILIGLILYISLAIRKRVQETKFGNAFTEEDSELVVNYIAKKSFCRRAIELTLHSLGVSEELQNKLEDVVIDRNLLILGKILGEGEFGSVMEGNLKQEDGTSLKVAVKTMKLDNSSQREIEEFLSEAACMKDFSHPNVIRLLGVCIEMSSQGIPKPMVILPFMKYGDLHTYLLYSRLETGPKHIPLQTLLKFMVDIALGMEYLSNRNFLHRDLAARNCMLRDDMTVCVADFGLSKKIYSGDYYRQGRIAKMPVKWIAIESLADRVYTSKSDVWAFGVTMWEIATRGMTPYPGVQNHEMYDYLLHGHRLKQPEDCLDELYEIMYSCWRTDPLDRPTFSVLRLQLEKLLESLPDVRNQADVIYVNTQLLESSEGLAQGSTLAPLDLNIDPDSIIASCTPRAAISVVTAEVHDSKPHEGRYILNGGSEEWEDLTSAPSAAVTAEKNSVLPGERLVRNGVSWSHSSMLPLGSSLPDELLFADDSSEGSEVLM
As to the kind of experiment: Inhibition of MERTK (unknown origin) using EFPIYDFLPAKKK-CONH2 as substrate and ATP after 180 mins by microfluidic capillary electrophoresis method.

Series [2] in a line: Solubility of the compound in phosphate buffer at pH 7.4 by HPLC-UV method. It is filed as physicochemical. The essentials:
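Compound stock was 10 mg/mL in DMSO. It was diluted into pH 7.4 phosphate buffer to a final 1% DMSO and stirred 4 h at room temperature, then spun at 10,000 rpm for 5 min. The saturated supernatant was read by HPLC-UV at 254 nm on a C18 column with a MeOH/water gradient. Concentration was taken from an acetonitrile standard curve spanning 0.20–50 µg/mL. Samples were run in triplicate.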

Series [3] is described as follows: n-octanol-water partition co-efficient, log P of the compound after 24 hrs by HPLC analysis. It is filed as physicochemical.
In series [4] the test system is A549. Briefly: Antiproliferative activity against human A549 cells after 48 hrs by SRB method. It is filed as functional. To be noted: A549, 48 h. For orientation: In SRB staining, fixed cells bind dye roughly in proportion to their protein.
Series [5] in a line: Antiproliferative activity against human DU145 cells after 48 hrs by SRB method. As to conditions: DU-145, 48 h. It is filed as functional.
Series [6] is described as follows: Antiproliferative activity against human KBVIN cells after 48 hrs by SRB method. It is filed as functional.
The test system of series [7] is KB. As to the kind of experiment: Antiproliferative activity against human KB cells after 48 hrs by SRB method. It is filed as functional.

17 compounds from ChEMBL document CHEMBL3808351, “Synthesis, biological evaluation, and physicochemical property assessment of 4-substituted 2-phenylaminoquinazolines as Mer tyrosine kinase inhibitors” (Bioorg Med Chem, 2016) can be followed below.

Values after ≈ are worked out from the molar mass of the structure shown.

For `Fc1ccc(Nc2nc(N3CCOCC3)c3ccccc3n2)cc1`, the IC50 in series [1] is above 30 µM.

As for `COc1ccc(N(C)c2nc(N3CCOCC3)c3ccccc3n2)cc1`, in series [1], the IC50 is above 30 µM.

Regarding `Fc1ccc(Nc2nc(NC3CCCC3)c3ccccc3n2)cc1`, the concentration in solution in series [2] (solubility) was 1.54 µg/mL (≈ 4.78 µM). Further, the log partition coefficient (logP) in series [3] is above 5.

Compound `COc1ccc(Nc2nc(NCCCO)c3ccccc3n2)cc1` displayed a solubility in series [2] of 95.6 µg/mL (≈ 295 µM). In series [3], this compound registered a lipophilicity (logP) of 2.54.

Compound `CCCNc1nc(N(C)c2ccc(OC)cc2)nc2ccccc12` showed a solubility in series [2] of 3.43 µg/mL (≈ 10.6 µM). For the same compound, the logP in series [3] is recorded as above 5.

The compound `Oc1ccc(Nc2nc(NC3CCCC3)c3ccccc3n2)cc1` yielded a solubility in series [2] of 3.1 µg/mL (≈ 9.68 µM). In series [3], this compound returned a logP of 3.95.

As to `COc1ccc(N(C)c2nc(NCC3CCOCC3)c3ccccc3n2)cc1`, the IC50 in series [1] is above 30 µM.

On to `COc1ccc(N(C)c2nc(NC3CCCC3)c3ccccc3n2)cc1`, for which, in series [2], the concentration in solution (solubility) was 1.11 µg/mL (≈ 3.19 µM). The logP in series [3] is listed as above 5.

Consider `Nc1ccc(Nc2nc(NCCCO)c3ccccc3n2)cc1`, for which the IC50 in series [1] was above 30 µM. Also, the GI50 in series [4] was determined as 17.1 µM; in series [5] it was 20.8 µM.

`CNc1nc(Nc2ccc(OC)cc2)nc2ccccc12`: the solubility in series [2] stood at 6.61 µg/mL (≈ 23.6 µM). In series [3], this compound gave a logP of 3.21.

In series [2], `N#Cc1ccc(Nc2nc(NCCCO)c3ccccc3n2)cc1` had a solubility of 7.52 µg/mL (≈ 23.5 µM). This compound also yielded a logP in series [3] of 2.84.

Regarding `N#Cc1ccc(Nc2nc(NC3CCCC3)c3ccccc3n2)cc1`, the IC50 in series [1] is above 30 µM. The concentration for 50% growth inhibition (GI50) in series [4] and in series [5] was above 31.3 µM each time.

In series [2], `COc1ccc(Nc2nc(NC3CCCC3)c3ccccc3n2)cc1` came in with a solubility of 10.4 µg/mL (≈ 31.1 µM). For the same compound, the logP in series [3] is reported as above 5.

On to `CCCNc1nc(Nc2ccc(OC)cc2)nc2ccccc12`, for which the concentration in solution in series [2] (solubility) was 4.36 µg/mL (≈ 14.1 µM). In series [3], this compound showed a logP above 5.

In turn, `OCCCNc1nc(Nc2ccc(F)cc2)nc2ccccc12` showed an IC50 in series [1] above 30 µM. The GI50 in series [4] is 19.3 µM; in series [5], 20.6 µM.

As for `Nc1ccc(Nc2nc(N3CCOCC3)c3ccccc3n2)cc1`, the IC50 in series [1] was above 30 µM.

With `CC(=O)O[C@H]1C(=O)[C@@]2(C)[C@H]([C@H](OC(=O)c3ccccc3)[C@]3(O)C[C@H](OC(=O)[C@H](O)[C@@H](NC(=O)c4ccccc4)c4ccccc4)C(C)=C1C3(C)C)[C@]1(OC(C)=O)CO[C@@H]1C[C@@H]2O` [PACLITAXEL], the GI50 in series [4] is 0.0049 µM; in series [6], 0.948 µM; in series [7], 0.0026 µM.

As usually defined, the IC50 is the point on the concentration scale where inhibition reaches its midpoint. High values mean lower potency, low ones higher potency. In general, solubility refers to the concentration that dissolves in the medium under given conditions. The low end stands for a poorly soluble substance, the high end for a readily soluble substance. A word on the logP: it is the decadic logarithm of the partition coefficient of the neutral form, usually between octanol and water. Lower therefore signals a more hydrophilic compound. As a reminder, the GI50 is the concentration giving 50% growth inhibition.
